The source made the active and inactive calls. The calls are words filed in the database; no cut-off is given here. Where a SMILES comes first, the peptide text is derived from it.
Key:
Assay type in all cases: functional
[1] = Chaperone like activity at heat-induced citrate synthase aggregation assessed as aggregation at 200 uM incubated for 5 mins followed by heat stimulation for 3 mins in 43 degC and measured after 60 mins by fluorimetric analysis (reference value: 100%); details: time 68.0 min
Summary of the method: (§1)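 Thermal aggregation of citrate synthase (150 nM). Peptides were brought to 43 °C in buffer, and CS was added once the temperature had equilibrated. Light scattering at 360 nm was monitored over time. CS with 1% DMSO was set as 100% aggregation, with an Hsp27 (600 nM) chaperone reference run on the same day. Mean ± SEM of at least two or three independent experiments.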

[2] = Chaperone like activity at kappa-casein amyloid formation at 10 to 200 uM measured upto 21 hrs by fluorescence based assay; details: dose 10-200 µM, time hrs <=21
[3] = Chaperone like activity at heat-induced citrate synthase aggregation assessed as aggregation at 100 uM incubated for 5 mins followed by heat stimulation for 3 mins in 43 degC and measured after 60 mins by fluorimetric analysis (reference value: 100%); details: time 68.0 min; summary of the method: as §1
[4] = Chaperone like activity at heat-induced citrate synthase aggregation assessed as aggregation at 60 uM incubated for 5 mins followed by heat stimulation for 3 mins in 43 degC and measured after 60 mins by fluorimetric analysis (reference value: 100%); details: time 68.0 min; summary of the method: as §1
[5] = Chaperone like activity at heat-induced citrate synthase aggregation assessed as aggregation at 0.6 uM incubated for 5 mins followed by heat stimulation for 3 mins in 43 degC and measured after 60 mins by fluorimetric analysis (reference value: 100%); details: time 68.0 min; summary of the method: as §1
[6] = Chaperone like activity at Gdn-Cl/DTT-induced citrate synthase aggregation assessed as aggregation at 200 uM incubated for 5 mins followed by heat stimulation for 3 mins in 43 degC and measured after 60 mins by fluorimetric analysis (reference value: 100%); details: time 68.0 min
Summary of the method: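 Citrate synthase (150 nM) unfolded with guanidine chloride and DTT at room temperature, then a small aliquot diluted into refolding buffer with peptide (200 μM) or Hsp27 (600 nM). Aggregation followed by light scattering for 1 h. The 1% DMSO control at 1 h was taken as 100% aggregation. Mean ± SEM of at least two independent experiments.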

[7] = Chaperone like activity at heat-induced citrate synthase aggregation assessed as aggregation at 30 uM incubated for 5 mins followed by heat stimulation for 3 mins in 43 degC and measured after 60 mins by fluorimetric analysis (reference value: 100%); details: time 68.0 min; summary of the method: as §1
[8] = Chaperone like activity at heat-induced citrate synthase aggregation assessed as aggregation incubated for 5 mins followed by heat stimulation for 3 mins in 43 degC and measured after 60 mins by fluorimetric analysis relative to control; details: time 68.0 min; summary of the method: as §1
[9] = Chaperone like activity at heat-induced citrate synthase aggregation assessed as aggregation at 1.2 uM incubated for 5 mins followed by heat stimulation for 3 mins in 43 degC and measured after 60 mins by fluorimetric analysis (reference value: 100%); details: time 68.0 min; summary of the method: as §1
[10] = Chaperone like activity at heat-induced citrate synthase aggregation assessed as aggregation at 150 uM incubated for 5 mins followed by heat stimulation for 3 mins in 43 degC and measured after 60 mins by fluorimetric analysis (reference value: 100%); details: time 68.0 min; summary of the method: as §1
[11] = Chaperone like activity at kappa-casein amyloid formation at 200 uM measured upto 21 hrs by fluorescence based assay; details: time hrs <=21

Molecule	Activity [1] [%]	further results
N[C@@H](CO)C(=O)N[C@@H](Cc1c[nH]c2ccccc12)C(=O)N[C@@H](CC(=O)O)C(=O)N1CCC[C@H]1C(=O)N[C@@H](Cc1ccccc1)C(=O)O	46	Activity [2]: inactive; Activity [3]: 23%; Activity [4]: 63%; Activity [5]: 92%; Activity [6]: 63%; Activity [7]: 73%; Activity [8]: Dose-dependent effect; Activity [9]: 75%; Activity [10]: 15%
N[C@H](CO)C(=O)N[C@H](Cc1c[nH]c2ccccc12)C(=O)N[C@H](CC(=O)O)C(=O)N1CCC[C@@H]1C(=O)N[C@H](Cc1ccccc1)C(=O)O	90	–
N[C@@H](Cc1c[nH]c2ccccc12)C(=O)N[C@@H](CC(=O)O)C(=O)N1CCC[C@H]1C(=O)N[C@@H](Cc1ccccc1)C(=O)O (H-WDPF-OH)	115	–
H-AWDPF-OH	96	–
H-DWDPF-OH	110	–
H-GPSWDPFRDW-OH	46	Activity [11]: inactive; Activity [8]: Dose-dependent effect
H-SADPF-OH	86	–
H-SWAPF-OH	81	–
H-SWDAF-OH	80	–
H-SWDPA-OH	78	–
H-SWDPFR-OH	96	–
H-SWDPFRD-OH	57	Activity [6]: 52%
H-SWDPFRDW-OH	13	Activity [6]: 0%; Activity [8]: Dose-dependent effect
H-WDPFR-OH	98	–

— ChEMBL document CHEMBL4706741, “De Novo Design, Synthesis, and Mechanistic Evaluation of Short Peptides That Mimic Heat Shock Protein 27 Activity” (ACS Med Chem Lett, 2021)
